# Screening results from PubChem.
# This is one part of a sample in which hits are shown more often than they occur.
# T cruzi intra: inhibitors of intracellular Trypanosoma cruzi, primary screen, cell-based, plate reader, single point, set 2. intracellular Trypanosoma cruzi in host cells. activity score (inhibition), % at 5.01 µM. hit rate 4.9% among 22,000; in the data active = activity score above about 55%;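 note: parasites and compound incubated about four days before reading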
# A1 apoptosis 2: A1 inhibitors via caspase activation, primary screen, cell-based, luminescence, HTS, two replicates; 24,000 tested, under 10 active; MEF A1-2A-BIM cells, caspase-Glo luminescence, 3 h; percent of clofoctol response, DMSO zero; caspase activation, % (test concentration not listed); in the data active = caspase activation above about 5.9%
#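 Material: A1-2A-BIM-expressing MEF cells. Buffer or medium: RPMI-1640 plus 10% FBS. Incubation: cells settled overnight, compound exposure 3 h at 37 °C, 5% CO2. Signal: Caspase-Glo 3/7 luminescence, 1 h at room temperature.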
# INS-1E rescue: protection of INS-1E cells from cytokine death, primary screen, ATP luminescence, single point; INS-1E cytokine-induced death, 48 h; normalised: neutral wells 0, positive control 100; protection from cytokine-induced ATP loss, % at 10 µM; hit rate 0.1% among 20,000; AID 488910, 2010;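 active = mean replicate protection from cytokine-induced ATP loss at least 50% and at least 75% of replicates each reaching 50%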
#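 Assay system: INS-1E rat cells / Quantity: 8000 cells per well / Medium: RPMI without phenol red, 5% FBS / Probe or stimulus: three-cytokine cocktail (IFN-γ, TNF-α, IL-1β) / Dosing: one compound concentration, pin transfer / Timing: 48 h co-treatment, 10 min post-lysis read / Technique: CellTiter-Glo luminescence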
# Hits are given with their value; . = inactive; / = not tested or not shown.
SMILES,T cruzi intra,A1 apoptosis 2,INS-1E rescue
C[C@H](CO)N1C[C@H](C)[C@H](CN(C)Cc2ccc(C(F)(F)F)cc2)Oc2c(NC(=O)c3ccncc3)cccc2C1=O,64.5,.,.
COc1ccc(NC(=O)Nc2ccc3c(c2)CC(=O)N([C@H](C)CO)C[C@H](C)[C@@H](CN(C)Cc2ccc(C(F)(F)F)cc2)O3)cc1,/,.,/
C[C@H]1CCCCO[C@@H](CN(C)C)[C@@H](C)CN([C@@H](C)CO)C(=O)c2cc(NC(=O)NC3CCCCC3)ccc2O1,/,.,/
C[C@H]1CCCCO[C@H](CN(C)C(=O)Nc2ccc(C(F)(F)F)cc2)[C@@H](C)CN([C@@H](C)CO)C(=O)c2cc(NC(=O)NC3CCCCC3)ccc2O1,/,.,/
C[C@@H]1CN([C@H](C)CO)C(=O)c2cccc(NC(=O)Nc3ccc4c(c3)OCO4)c2O[C@H]1CN(C)S(=O)(=O)c1ccc(F)cc1,.,/,.
COc1ccc(CN(C)C[C@H]2Oc3ccc(NC(=O)Nc4ccc5c(c4)OCO5)cc3C(=O)N([C@H](C)CO)C[C@H]2C)cc1,.,.,.
C[C@@H]1CN([C@@H](C)CO)C(=O)c2cccc(NC(=O)NC3CCCCC3)c2O[C@@H]1CN(C)Cc1ccc(Oc2ccccc2)cc1,64,/,.
C[C@@H]1CN([C@@H](C)CO)C(=O)c2cccc(NC(=O)c3ccncc3)c2O[C@H]1CN(C)Cc1ccc(Oc2ccccc2)cc1,80.4,.,.
C[C@H]1CN([C@@H](C)CO)C(=O)Cc2cc(NC(=O)Nc3cccc4ccccc34)ccc2O[C@H]1CN(C)Cc1ccc(Cl)c(Cl)c1,.,/,.
C[C@@H]1CN([C@H](C)CO)C(=O)c2cccc(NC(=O)Nc3cccc4ccccc34)c2O[C@@H]1CN(C)C(=O)Nc1ccc(C(F)(F)F)cc1,64.8,.,.
Cc1ccc(S(=O)(=O)N(C)C[C@H]2Oc3ccc(NC(=O)NC(C)C)cc3CC(=O)N([C@H](C)CO)C[C@@H]2C)cc1,/,.,/
Cc1noc(C)c1NC(=O)Nc1ccc2c(c1)C(=O)N([C@H](C)CO)C[C@H](C)[C@H](CN(C)Cc1ccc(C(F)(F)F)cc1)OCCCC[C@H](C)O2,/,.,/
C=CCN1C(=O)[C@@]2(O[C@@H](CCO)[C@H]([Si](C)(C)c3ccc(OC)cc3)[C@H]2C)c2cc(NC(C)=O)ccc21,/,.,/
C[C@@H]1CCCCO[C@H](CN(C)C(=O)Nc2ccc(C(F)(F)F)cc2)[C@H](C)CN([C@H](C)CO)C(=O)c2cc(NC(=O)C3CCCCC3)ccc2O1,/,.,/
Cc1noc(C)c1S(=O)(=O)Nc1ccc2c(c1)C(=O)N([C@@H](C)CO)C[C@H](C)[C@H](CN(C)C(=O)c1ccncc1)OCCCC[C@@H](C)O2,/,.,/
COc1ccc(CN(C)C[C@@H]2Oc3ccc(NS(=O)(=O)c4ccc(C)cc4)cc3C(=O)N([C@@H](C)CO)C[C@@H]2C)cc1,.,/,.
C[C@@H]1CN([C@@H](C)CO)C(=O)c2cccc(NC(=O)Nc3ccc(C(F)(F)F)cc3)c2O[C@@H]1CN(C)Cc1ccc2c(c1)OCO2,60.8,.,.
C[C@@H]1CN([C@@H](C)CO)C(=O)CCCn2nncc2CO[C@@H]1CN(C)Cc1ccncc1,.,.,/
COc1ccc(NC(=O)N(C)C[C@H]2Oc3c(NC(=O)c4cc(C)nn4C)cccc3C(=O)N([C@H](C)CO)C[C@@H]2C)cc1,.,/,.
C[C@@H]1CN([C@@H](C)CO)C(=O)c2cc(NC(=O)CCC(F)(F)F)ccc2O[C@@H](C)CCCCO[C@H]1CN(C)C(=O)c1ccccc1,/,.,/
COc1ccc([Si](C)(C)[C@@H]2[C@@H](CCO)O[C@]3(C(=O)N4c5c(cc(OC)cc53)C(C)=CC4(C)C)[C@H]2C)cc1,/,26.7,/
C[C@H]1CN([C@@H](C)CO)C(=O)c2cccc(NS(=O)(=O)c3ccc(Cl)cc3)c2O[C@@H]1CN(C)Cc1ccc(-c2ccccc2)cc1,.,.,.
COc1ccc(S(=O)(=O)Nc2ccc3c(c2)C(=O)N([C@@H](C)CO)C[C@@H](C)[C@H](CN(C)C)O3)cc1,.,.,.
C[C@H]1CN([C@@H](C)CO)C(=O)c2cc(NC(=O)Cc3cn(C)c4ccccc34)ccc2O[C@H]1CN(C)S(=O)(=O)c1ccc(F)cc1,.,.,.
C[C@H]1CCCCO[C@@H](CN(C)C(=O)C2CCCCC2)[C@@H](C)CN([C@@H](C)CO)C(=O)c2cc(NC(=O)Nc3ccc(C(F)(F)F)cc3)ccc2O1,/,.,/
C[C@H]1CN([C@@H](C)CO)C(=O)c2cc(N(C)C)ccc2O[C@@H]1CN(C)Cc1ccc(C(=O)Nc2ccccc2N)cc1,.,/,.
C[C@@H]1CN([C@H](C)CO)C(=O)c2cccc(NC(=O)Nc3cccc4ccccc34)c2O[C@H]1CN(C)C(=O)Nc1ccc(C(F)(F)F)cc1,.,.,.
